According to ChEMBL document CHEMBL5338774, “Quinazoline-2-Carboxamides as Selective PET Radiotracers for Matrix Metalloproteinase-13 Imaging in Atherosclerosis” (J Med Chem, 2023):

Tests used:
Neutrophil collagenase = Neutrophil collagenase (Homo sapiens, UniProt P22894); assay: Inhibition of human recombinant MMP-8 incubated for 30 mins by fluorescence based analysis
[1] = target: Matrix metalloproteinase-9 (Homo sapiens, UniProt P14780); assay: Inhibition of human recombinant MMP-9 incubated for 30 mins by fluorescence based analysis
Matrix metalloproteinase-9, sequence (P14780 whole entry): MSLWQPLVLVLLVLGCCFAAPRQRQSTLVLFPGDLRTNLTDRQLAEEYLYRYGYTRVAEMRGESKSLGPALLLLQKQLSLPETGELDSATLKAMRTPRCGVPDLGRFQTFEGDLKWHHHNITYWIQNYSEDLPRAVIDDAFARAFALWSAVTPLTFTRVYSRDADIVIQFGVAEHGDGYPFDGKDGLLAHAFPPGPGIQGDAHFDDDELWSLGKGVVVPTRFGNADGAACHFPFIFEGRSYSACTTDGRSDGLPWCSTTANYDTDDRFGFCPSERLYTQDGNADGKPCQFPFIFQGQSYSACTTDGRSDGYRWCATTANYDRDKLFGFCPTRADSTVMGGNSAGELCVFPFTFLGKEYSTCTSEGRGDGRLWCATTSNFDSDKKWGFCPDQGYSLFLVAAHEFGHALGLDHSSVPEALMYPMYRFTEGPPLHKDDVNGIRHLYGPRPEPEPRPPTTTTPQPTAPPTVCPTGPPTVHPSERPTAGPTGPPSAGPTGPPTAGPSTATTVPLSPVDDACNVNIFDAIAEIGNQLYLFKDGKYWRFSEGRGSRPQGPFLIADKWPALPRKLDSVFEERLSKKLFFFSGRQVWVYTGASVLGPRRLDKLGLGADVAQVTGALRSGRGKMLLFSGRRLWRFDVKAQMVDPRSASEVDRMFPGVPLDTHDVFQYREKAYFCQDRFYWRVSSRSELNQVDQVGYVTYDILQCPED

Stromelysin-2 = Stromelysin-2 (Homo sapiens, UniProt P09238); assay: Inhibition of human recombinant MMP-10 using […]-Pro-Lys-Pro-Val-Glu-Nval-Trp-Arg-Lys(Dnp)-NH2 as substrate preincubated for 30 mins followed by substrate addition by fluorescence based analysis
Stromelysin-2, sequence (P09238 whole entry): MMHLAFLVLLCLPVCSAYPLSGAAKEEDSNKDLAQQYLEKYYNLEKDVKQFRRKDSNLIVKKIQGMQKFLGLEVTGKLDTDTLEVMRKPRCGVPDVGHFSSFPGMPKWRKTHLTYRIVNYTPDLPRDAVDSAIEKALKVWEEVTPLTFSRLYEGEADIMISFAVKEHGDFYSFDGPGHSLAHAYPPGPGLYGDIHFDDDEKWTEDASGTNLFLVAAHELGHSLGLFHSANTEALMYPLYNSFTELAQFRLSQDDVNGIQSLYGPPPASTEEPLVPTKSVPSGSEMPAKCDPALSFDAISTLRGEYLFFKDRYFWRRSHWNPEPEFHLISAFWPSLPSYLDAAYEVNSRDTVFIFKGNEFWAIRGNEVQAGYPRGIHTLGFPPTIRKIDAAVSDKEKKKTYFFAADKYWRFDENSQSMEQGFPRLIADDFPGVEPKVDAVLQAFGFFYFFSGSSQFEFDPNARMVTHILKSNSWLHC

[2] = target: 72 kDa type IV collagenase (Homo sapiens, UniProt P08253); assay: Inhibition of human recombinant MMP-2 incubated for 30 mins by fluorescence based analysis
72 kDa type IV collagenase, sequence (P08253 whole entry): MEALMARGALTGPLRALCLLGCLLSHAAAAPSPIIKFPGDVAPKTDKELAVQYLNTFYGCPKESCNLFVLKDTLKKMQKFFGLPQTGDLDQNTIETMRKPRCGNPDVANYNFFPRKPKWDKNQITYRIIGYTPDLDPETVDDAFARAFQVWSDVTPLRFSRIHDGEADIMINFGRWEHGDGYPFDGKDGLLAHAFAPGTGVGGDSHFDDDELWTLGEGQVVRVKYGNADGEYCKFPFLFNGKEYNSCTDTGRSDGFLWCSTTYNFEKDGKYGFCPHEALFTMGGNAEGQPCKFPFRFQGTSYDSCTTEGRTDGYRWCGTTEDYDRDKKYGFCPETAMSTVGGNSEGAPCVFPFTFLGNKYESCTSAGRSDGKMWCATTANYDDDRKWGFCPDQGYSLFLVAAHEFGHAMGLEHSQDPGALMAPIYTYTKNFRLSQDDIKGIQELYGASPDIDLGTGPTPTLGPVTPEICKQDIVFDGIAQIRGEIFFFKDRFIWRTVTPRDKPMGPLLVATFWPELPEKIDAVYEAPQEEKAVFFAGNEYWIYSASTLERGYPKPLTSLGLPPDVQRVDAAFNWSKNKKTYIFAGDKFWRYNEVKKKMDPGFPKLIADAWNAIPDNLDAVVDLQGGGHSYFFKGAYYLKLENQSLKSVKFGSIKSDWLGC

Collagenase 3 = Collagenase 3 (Homo sapiens, UniProt P45452); assay: Inhibition of human recombinant MMP-13 using Mca-Lys-Pro-Leu-GlyLeu-Dpa-Ala-Arg-NH2 as substrate preincubated for 30 mins followed by substrate addition by fluorescence based analysis
Interstitial collagenase = target: T1, Interstitial collagenase (Homo sapiens, UniProt P03956); assay: Inhibition of human recombinant MMP-1 incubated for 30 mins by fluorescence based analysis
T1 sequence (P03956 whole entry): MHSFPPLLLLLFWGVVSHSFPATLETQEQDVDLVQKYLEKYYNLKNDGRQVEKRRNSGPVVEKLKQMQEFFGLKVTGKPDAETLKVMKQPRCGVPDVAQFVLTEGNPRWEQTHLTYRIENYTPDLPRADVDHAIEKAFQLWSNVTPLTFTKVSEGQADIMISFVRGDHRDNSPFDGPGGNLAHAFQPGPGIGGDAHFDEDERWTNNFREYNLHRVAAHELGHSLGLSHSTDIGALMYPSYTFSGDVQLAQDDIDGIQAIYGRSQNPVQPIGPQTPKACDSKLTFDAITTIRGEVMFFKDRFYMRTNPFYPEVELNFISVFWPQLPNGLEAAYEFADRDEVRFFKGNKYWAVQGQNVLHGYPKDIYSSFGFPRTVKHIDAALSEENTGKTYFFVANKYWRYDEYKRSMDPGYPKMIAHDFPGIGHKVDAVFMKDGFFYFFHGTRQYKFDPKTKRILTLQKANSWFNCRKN

[3] = Drug distribution in western atherogenic diet fed ApoE-/- mouse liver at […], iv administered as bolus injection measured for 60 mins by PET analysis; type: ADME, organism-based; settings: in vivo, 1 h
Procedure, shortened: (§1)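 A 10 min transmission scan preceded tail-vein IV bolus of radiotracer (~7.5 MBq, over 30 s) in diet-fed ApoE-/- mice. Dynamic whole-body PET ran for 60 min (4×15 s, 4×1 min, 11×5 min frames), corrected for attenuation and scatter, 3D-OSEM/MAP reconstruction. Volumetric organ ROIs gave %ID·cc⁻¹ time-activity curves; n = 2 per group.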

[4] = Drug distribution in western atherogenic diet fed ApoE-/- mouse myocardium assessed as myocardial retention at […], iv administered as bolus injection measured for 60 mins by PET analysis; type: ADME, organism-based; settings: in vivo, 1 h; procedure, shortened: as §1
[5] = Drug distribution in western atherogenic diet fed ApoE-/- mouse bone at […], iv administered as bolus injection measured for 30 mins by gamma counter analysis; type: ADME, organism-based, Bone element; settings: in vivo, 0.5 h
Procedure, shortened: (§2)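 Diet-fed male ApoE-/- mice (39 ± 5 g, n = 4-6) under 2% isoflurane received radiotracer (~7.5 MBq, 100-200 µL) IV by tail-vein bolus over 30 s. After 30 min, blood was taken by cardiac puncture, then PBS/formalin perfusion and organ dissection. Uptake is decay-corrected %ID normalized to tissue mass (%ID/g).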

[6] = Drug distribution in western atherogenic diet fed ApoE-/- mouse stomach at […], iv administered as bolus injection measured for 30 mins by gamma counter analysis; type: ADME, organism-based; settings: in vivo, 0.5 h; procedure, shortened: as §2
[7] = Drug distribution in western atherogenic diet fed ApoE-/- mouse kidney at […], iv administered as bolus injection measured for 30 mins by gamma counter analysis; type: ADME, organism-based; settings: in vivo, 0.5 h; procedure, shortened: as §2
[8] = Drug distribution in western atherogenic diet fed ApoE-/- mouse spleen at […], iv administered as bolus injection measured for 30 mins by gamma counter analysis; type: ADME, organism-based; settings: in vivo, 0.5 h; procedure, shortened: as §2
[9] = Stability of compound in 10% EtOH/saline assessed as compound degradation measured upto 75 mins by analytical radio-HPLC analysis; type: physicochemical; settings: buffer, 1.25 h
Procedure, shortened: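 Radiotracer formulated in 10% EtOH/0.9% saline was held at room temperature up to 75 min. Samples were analysed by analytical radio-HPLC (C18, 0.1 M ammonium formate/ACN gradient, 1 mL·min⁻¹).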

[10] = Drug distribution in western atherogenic diet fed ApoE-/- mouse kidney at […], iv administered as bolus injection measured for 60 mins by PET analysis; type: ADME, organism-based; settings: in vivo, 1 h; procedure, shortened: as §1
[11] = Drug distribution in western atherogenic diet fed ApoE-/- mouse fat tissue at […], iv administered as bolus injection measured for 30 mins by gamma counter analysis; type: ADME, organism-based, Adipose tissue; settings: in vivo, 0.5 h; procedure, shortened: as §2
[12] = Drug distribution in western atherogenic diet fed ApoE-/- mouse intestine at […], iv administered as bolus injection measured for 30 mins by gamma counter analysis; type: ADME, organism-based; settings: in vivo, 0.5 h; procedure, shortened: as §2
[13] = Drug distribution in western atherogenic diet fed ApoE-/- mouse lung at […], iv administered as bolus injection measured for 30 mins by gamma counter analysis; type: ADME, organism-based; settings: in vivo, 0.5 h; procedure, shortened: as §2
[14] = Drug distribution in western atherogenic diet fed ApoE-/- mouse aortic plaques at […], iv administered as bolus injection measured for 30 mins by Oil Red O staining based autoradiography; type: ADME, organism-based, Aorta; settings: in vivo, 0.5 h
Procedure, shortened: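 Male ApoE-/- mice were fed a western atherogenic diet from 8 weeks of age for 13-16 weeks. Radiotracer (~7.5 MBq) was given IV by tail-vein bolus over 30 s. Blocking: unlabelled tracer analogue (2.5 mg/kg; DMA/propylene glycol/PEG400/water) or WAY170523 (7.5 mg/kg; DMSO/PEG400/water), both IV 15 min before. At 30 min, perfused aortae were exposed to a phosphor screen for 10 half-lives (%ID·mm⁻²), with ORO staining.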

[15] = Tmax in western atherogenic diet fed ApoE-/- mouse blood at […], iv administered as bolus injection measured for 60 mins by PET analysis; type: ADME, organism-based; settings: in vivo, 1 h; procedure, shortened: as §1
[16] = Octanol/PBS distribution coefficient, logD of compound at pH 7.4 incubated for 10 mins under shaking condition by gamma counter analysis; type: physicochemical
Procedure, shortened: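 Radiotracer partitioning between 1-octanol and 1× PBS at pH 7.4. Mean ± standard error of two independent experiments, each in quadruplicate.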

[17] = Stability in western atherogenic diet fed ApoE-/- mouse plasma assessed as intact compound level at ~75 MBq, iv administered as bolus injection and measured after 30 mins by gamma counter analysis; type: ADME, organism-based; settings: read-out: Stability
Procedure, shortened: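 Blood was drawn by cardiac puncture into K₂EDTA tubes 30 min after IV radiotracer in diet-fed ApoE-/- mice. Optional IV pretreatment 15 min before: unlabelled analogue 2.5 mg/kg or WAY170523 7.5 mg/kg. Pooled protein-free plasma was spiked with standard and run on radio-HPLC (C18, ammonium formate/ACN). Fractions were collected each minute and gamma-counted to give the parent fraction.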

[18] = Drug distribution in western atherogenic diet fed ApoE-/- mouse pancreas at […], iv administered as bolus injection measured for 30 mins by gamma counter analysis; type: ADME, organism-based; settings: in vivo, 0.5 h; procedure, shortened: as §2
[19] = Drug distribution in western atherogenic diet fed ApoE-/- mouse blood assessed as compound remaining at […], iv administered as bolus injection measured for 30 mins by gamma counter analysis; type: ADME, organism-based; settings: in vivo, 0.5 h; procedure, shortened: as §2
[20] = Drug distribution in western atherogenic diet fed ApoE-/- mouse myocardium assessed as compound remaining at […], iv administered as bolus injection measured for 30 mins by gamma counter analysis; type: ADME, organism-based; settings: in vivo, 0.5 h; procedure, shortened: as §2
[21] = Drug distribution in western atherogenic diet fed ApoE-/- mouse muscle tissue at […], iv administered as bolus injection measured for 30 mins by gamma counter analysis; type: ADME, organism-based; settings: in vivo, 0.5 h; procedure, shortened: as §2
[22] = Drug distribution in western atherogenic diet fed ApoE-/- mouse brain at […], iv administered as bolus injection measured for 30 mins by gamma counter analysis; type: ADME, organism-based; settings: in vivo, 0.5 h; procedure, shortened: as §2

Neutrophil collagenase, sequence (P22894 whole entry): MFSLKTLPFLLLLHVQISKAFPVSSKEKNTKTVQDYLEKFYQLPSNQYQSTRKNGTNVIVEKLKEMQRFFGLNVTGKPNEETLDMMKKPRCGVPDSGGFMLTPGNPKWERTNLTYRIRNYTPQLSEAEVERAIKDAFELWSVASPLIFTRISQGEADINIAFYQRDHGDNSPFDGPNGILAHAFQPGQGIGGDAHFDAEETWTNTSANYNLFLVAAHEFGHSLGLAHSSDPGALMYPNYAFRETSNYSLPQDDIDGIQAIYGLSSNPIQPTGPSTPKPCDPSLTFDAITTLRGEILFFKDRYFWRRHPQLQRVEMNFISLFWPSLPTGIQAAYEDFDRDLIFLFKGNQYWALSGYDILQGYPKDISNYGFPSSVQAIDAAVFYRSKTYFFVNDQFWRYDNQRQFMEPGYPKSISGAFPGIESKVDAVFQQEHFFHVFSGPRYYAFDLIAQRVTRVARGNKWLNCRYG

| IC50 (Neutrophil collagenase) | IC50 [1] | IC50 (Stromelysin-2) | IC50 [2] | IC50 (Collagenase 3) | IC50 (Interstitial collagenase) | SMILES | further results |
| --- | --- | --- | --- | --- | --- | --- | --- |
| 2200 nM | > 10000 nM | 6900 nM | > 10000 nM | 12 nM | > 10000 nM | Cc1cc(CNC(=O)c2nc3ccc(F)c(OCCc4ccc(O)cc4)c3c(=O)[nH]2)ccc1F |  |
|  |  |  |  | 313 nM |  | COc1ccc(CNC(=O)c2nc3ccc(F)c(F)c3c(=O)[nH]2)cc1 |  |
|  |  |  |  | 113 nM |  | COc1ccc(CCOc2c(F)ccc3nc(C(=O)NCc4ccc(OC)cc4)[nH]c(=O)c23)cc1 |  |
|  |  |  |  |  |  | Cc1cc(CNC(=O)c2cc(C(=O)NCc3ccc(OCC[18F])cc3)ncn2)ccc1F | Drug uptake [3]: ~ 12 %ID/cc; Drug uptake [4]: ~ 5 %ID/cc |
| 2400 nM | > 10000 nM | 3200 nM | > 10000 nM | 1.3 nM | > 10000 nM | COc1cccc(CNC(=O)c2nc3ccc(F)c(OCCc4ccc(C(=O)O)cc4)c3c(=O)[nH]2)c1 |  |
|  |  |  |  |  |  | Cc1cc(CNC(=O)c2nc3ccc(F)c(OCCc4ccc(O[11CH3])cc4)c3c(=O)[nH]2)ccc1F | Drug uptake [5]: ~ 2 % ID/g; Drug uptake [6]: ~ 2 % ID/g; Drug uptake [3]: 9.3 %ID/cc; Drug uptake [7]: < 7 % ID/g; Drug uptake [8]: ~ 2 % ID/g; Stability [9]: Stable; Drug uptake [10]: 7.4 %ID/cc; Drug uptake [11]: ~ 2 % ID/g; Drug uptake [12]: < 7 % ID/g; Drug uptake [13]: ~ 2 % ID/g; Drug uptake [14]: 129.8 %ID.m^-2; Tmax [15]: 37.5 s; logD at 10 min [16]: 3.76; Drug uptake [4]: < 0.5 %ID/cc; remaining at 0.5 h [17]: 70%; Drug uptake [18]: 3.27 % ID/g; Drug uptake [19]: 1.83 % ID/g; Drug uptake [20]: ~ 1 % ID/g; Drug uptake [21]: ~ 2 % ID/g; Drug uptake [22]: ~ 2 % ID/g |
| 1500 nM | > 10000 nM | 6800 nM | > 10000 nM | 48 nM | > 10000 nM | COc1ccc(CNC(=O)c2nc3ccc(F)c(OCCc4ccc(O)cc4)c3c(=O)[nH]2)cc1 |  |
| 2100 nM | > 10000 nM | 2800 nM | > 10000 nM | 1.3 nM | > 10000 nM | O=C(O)c1ccc(CCOc2c(F)ccc3nc(C(=O)NCc4cccc(O)c4)[nH]c(=O)c23)cc1 |  |
| 1700 nM | > 10000 nM | 2500 nM | > 10000 nM | 1.2 nM | > 10000 nM | Cc1cc(CNC(=O)c2nc3ccc(F)c(OCCc4ccc(C(=O)O)cc4)c3c(=O)[nH]2)ccc1F |  |
